DDE Tn7 FP inh: inhibitors of Tn7 peptide binding to fibrin DD(E), primary screen, biochemical, fluorescence polarization, human fibrin, Tn7 probe. FP displacement of FITC-Tn7 peptide from fibrin DD(E); 0% = median of compound wells per plate. Fibrinogen beta chain (Homo sapiens), P02675. hit rate 0.13% among 370,000. inhibition, % at 8.3 µM;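 active = inhibition above the mean of compounds falling within the control limits plus 3 SD of them, cut at about 14% in these data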
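System: human fibrin DD(E); quantity: Fibrin-DD(E) at 2 µM final; also added: fluorescent Tn7 probe at 0.1 µM; compound dosing: single nominal test concentration of 8.3 µM per compound; schedule: 10 min preincubation, 3 h with tracer, room temperature; detection: fluorescence polarization of the labelled Tn7 tracer; repeats: one replicate per compound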
PLCg1 inh: PLC-gamma1 enzyme inhibitors, primary screen, biochemical, fluorescence, purified enzyme; AID 720700, 2013; inhibition, % at 12.2 µM; fluorogenic substrate; hit rate 0.84% among 370,000; 1-phosphatidylinositol 4,5-bisphosphate phosphodiesterase gamma-1 (Homo sapiens), P19174; in the data active = inhibition above about 9.5%
Target sequence (P19174 whole entry, looked up): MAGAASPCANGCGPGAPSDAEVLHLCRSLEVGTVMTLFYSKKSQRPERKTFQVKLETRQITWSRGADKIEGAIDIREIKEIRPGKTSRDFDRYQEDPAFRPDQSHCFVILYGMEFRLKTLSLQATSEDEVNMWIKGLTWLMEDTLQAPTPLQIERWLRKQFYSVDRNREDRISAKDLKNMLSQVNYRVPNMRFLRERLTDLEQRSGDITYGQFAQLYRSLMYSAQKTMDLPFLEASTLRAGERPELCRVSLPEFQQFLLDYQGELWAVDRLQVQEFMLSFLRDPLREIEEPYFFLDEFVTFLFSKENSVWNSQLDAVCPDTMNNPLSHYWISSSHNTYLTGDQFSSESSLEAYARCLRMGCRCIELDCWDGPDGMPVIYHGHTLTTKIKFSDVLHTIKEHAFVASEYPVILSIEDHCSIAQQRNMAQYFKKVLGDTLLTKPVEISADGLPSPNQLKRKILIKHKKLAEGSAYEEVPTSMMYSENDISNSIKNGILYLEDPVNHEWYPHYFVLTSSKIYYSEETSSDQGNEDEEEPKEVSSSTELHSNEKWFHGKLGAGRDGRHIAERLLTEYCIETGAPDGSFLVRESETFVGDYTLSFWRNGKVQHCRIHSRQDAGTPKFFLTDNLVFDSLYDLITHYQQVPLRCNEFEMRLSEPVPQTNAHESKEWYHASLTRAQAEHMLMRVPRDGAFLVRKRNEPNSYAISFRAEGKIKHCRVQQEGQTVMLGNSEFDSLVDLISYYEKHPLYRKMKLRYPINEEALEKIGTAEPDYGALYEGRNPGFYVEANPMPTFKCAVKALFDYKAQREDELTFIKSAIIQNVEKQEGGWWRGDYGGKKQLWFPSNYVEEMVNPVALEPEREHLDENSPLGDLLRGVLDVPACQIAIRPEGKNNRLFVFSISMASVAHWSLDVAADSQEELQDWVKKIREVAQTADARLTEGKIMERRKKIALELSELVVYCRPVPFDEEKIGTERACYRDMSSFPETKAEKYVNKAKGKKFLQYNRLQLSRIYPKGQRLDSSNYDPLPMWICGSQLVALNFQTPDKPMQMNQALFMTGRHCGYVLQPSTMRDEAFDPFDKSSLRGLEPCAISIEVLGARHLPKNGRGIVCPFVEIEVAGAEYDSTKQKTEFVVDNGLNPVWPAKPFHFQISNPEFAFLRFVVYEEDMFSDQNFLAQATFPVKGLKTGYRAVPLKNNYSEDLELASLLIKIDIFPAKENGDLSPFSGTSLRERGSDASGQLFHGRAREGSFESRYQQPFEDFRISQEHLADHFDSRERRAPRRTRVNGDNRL
ADAM10 inh: human ADAM10 inhibitors, primary screen, biochemical, QFRET, HTS. Disintegrin and metalloproteinase domain-containing protein 10 (Homo sapiens), O14672. recombinant ADAM10, EDANS/DABCYL FRET peptide cleavage, 3 h. inhibition, % at 7 µM. hit rate 0.62% among 370,000;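 active = inhibition above a per-campaign cutoff equal to the mean of compounds falling between control-based bounds plus 3 SD, cut at about 20% in these data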
PLCb3 inh: human PLC-beta3 inhibitors, primary screen, biochemical, fluorescence; 1-phosphatidylinositol 4,5-bisphosphate phosphodiesterase beta-3 (Homo sapiens), Q01970; Purified PLC-beta3, fluorogenic substrate; inhibition, % at 12.2 µM; hit rate 0.18% among 370,000; AID 720704, 2013; in the data active = inhibition above about 11%
ADAM17 inh: ADAM17 inhibitors, primary screen, biochemical, QFRET; Disintegrin and metalloproteinase domain-containing protein 17 (Homo sapiens), P78536; inhibition, % at 6.95 µM; recombinant ADAM17, EDANS/DABCYL FRET peptide cleavage; hit rate 0.83% among 370,000;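 active = inhibition above the mean of compounds lying between control limits plus 3 SD, set per campaign, cut at about 8.5% in these data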
Tn6 DDE FP: inhibitors of Tn6 peptide binding to fibrin DD(E), primary screen, biochemical, fluorescence polarization, human fibrin, Tn6 probe | Fibrin DD(E) TRITC-Tn6 fluorescence polarization displacement | inhibition, % at 8.3 µM | hit rate 0.21% among 370,000 | AID 720509, 2013;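 active = inhibition above a per-campaign cutoff: mean of compounds within control limits plus 3 SD, cut at about 15% in these data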
ADAM10 confirm: human ADAM10 inhibitors, confirmation, biochemical, QFRET, triplicate; shares compounds with ADAM10 inh; ADAM10 QFRET peptide cleavage, EDANS fluorescence; inhibition, % at 6.95 µM; hit rate 1% among 2,100; AID 743208, 2013;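 active = inhibition above about 20% chosen separately for each screening run, limit read from the data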
ADAM17 counter: ADAM17 inhibitors, counter-screen for ADAM10 exosite inhibitor project, biochemical, QFRET, high throughput. ADAM17 QFRET peptide cleavage, EDANS fluorescence. inhibition, % at 6.95 µM. hit rate 0.5% among 2,100. AID 743214, 2013. shares compounds with ADAM10 inh;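 active = mean triplicate inhibition above the solvent-only control wells' mean plus 3 SD, cut at about 12% in these data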
A number is an active result; n = inactive; x = no result shown. Compounds with a hit are over-represented: about 2.3% of the library has one in this group of screens.

SMILES | DDE Tn7 FP inh | PLCg1 inh | ADAM10 inh | PLCb3 inh | ADAM17 inh | Tn6 DDE FP | ADAM10 confirm | ADAM17 counter
COc1ccc(F)cc1S(=O)(=O)N1CCCN(S(=O)(=O)c2cc(F)ccc2OC)CC1 | n | n | n | n | n | n | x | x
COc1ccc(CNC(=O)c2ccc(-c3ccc(F)c(F)c3)c3ccoc23)cc1OC | n | n | 21 | n | n | n | n | n
CCOC(=O)CC[C@@]1(C(=O)OCC)C[C@@H](CC(=O)NCCCN2CCCC2=O)C(=O)N2CCCC=C21 | n | n | n | n | n | n | x | x
COC(=O)c1cn[nH]c1NC(=S)Nc1ccccc1C | n | n | 25 | n | n | n | n | n
O=C(Nc1ccccc1N1CCCC1)c1ccccc1Cl | n | n | 23 | n | n | n | n | n
OCC1(Cc2ccccc2F)CCCN(CCc2ccccc2)C1 (centres undefined) | n | n | 23 | n | n | n | n | n
CCOc1ccc(OCCC(=O)OCC(=O)Nc2ccc(C)c(S(=O)(=O)N3CCCCC3)c2)cc1 | n | n | 23 | n | n | n | n | n
CCOC(=O)c1c(C)[nH]c(C)c1S(=O)(=O)NC(C)Cc1ccco1 (centres undefined) | n | n | n | n | n | n | x | x
COC(=O)C1CN(Cc2cn(Cc3ccc(OC)cc3)nn2)CCS(=O)(=O)N1Cc1ccccc1 (centres undefined) | n | n | n | n | n | n | x | x
CCOC(=O)c1c(C)oc2ccc(NS(=O)(=O)c3cccs3)cc12 | n | n | 21 | n | n | n | n | n
Cc1ccc(-n2c(COc3ccccc3)nnc2SCC(=O)Nc2ccc3c(c2)OCO3)cc1 | n | n | 20 | n | n | n | n | n
CCOc1ccc(OCCC(=O)OCC(=O)Nc2cc(S(=O)(=O)N3CCOCC3)ccc2C)cc1 | n | n | 68 | n | n | n | n | n
COC(=O)[C@]12C[C@H](CC(=O)N3CCN(C(=O)c4ccco4)CC3)C(=O)N(Cc3cccc4ccccc34)C1=C[C@H](COCc1ccccc1)O[C@@H]2C | n | n | n | n | n | n | x | x
Cc1cc(OCc2cc(C(=O)N(C)Cc3nonc3C)no2)cc(C)c1Cl | n | n | 28 | n | n | n | n | n
Fc1ccccc1NC(=S)NNc1ncc(C(F)(F)F)cc1Cl | n | n | 21 | n | n | n | n | n
COc1ccccc1NC(=O)c1c(Nc2ccccc2F)sc(C(=O)Nc2cccc(Cl)c2)c1N | n | n | 27 | n | 9.1 | n | n | n
O=C(O)Cn1nnnc1SCC(=O)Nc1ccc(OC(F)(F)F)cc1 | n | n | 82 | n | n | n | n | n
O=[N+]([O-])c1ccc(Nc2ccccc2O)c2nonc12 | n | n | 20 | n | n | n | n | n
CCCN(CC(=O)Nc1cc(Cl)cc(Cl)c1)CC(=O)Nc1ccc(F)c(F)c1F | n | n | 28 | n | 13 | n | n | n
C=CCn1c(C)cc(C(=O)COC(=O)C2CC(=O)N(Cc3ccccc3)C2)c1C (centres undefined) | n | n | 78 | n | n | n | n | n
O=C(NCc1ccccc1Cl)C1CCC(CNS(=O)(=O)c2cccc3cccnc23)CC1 (centres undefined) | n | n | n | n | n | n | x | x
CNC[C@@H]1OCc2cnnn2CCCC(=O)N([C@@H](C)CO)C[C@H]1C | n | n | n | n | n | n | x | x
Cc1ccccc1C(=O)NCCCCc1ccccc1 | n | n | n | n | n | n | x | x
Cc1ccc(S(=O)(=O)/N=C2/NC(=O)/C(=C\c3ccccc3)S2)cc1 | n | n | n | n | n | n | x | x
COc1ccc(CSc2nc(O)cc(=O)n2CC(C)C)cc1F | n | n | n | n | n | n | x | x
SMILES | DDE Tn7 FP inh | PLCg1 inh | ADAM10 inh | PLCb3 inh | ADAM17 inh | Tn6 DDE FP | ADAM10 confirm | ADAM17 counter
CCOC(=O)c1ccc(N2C(=O)c3n[nH]c(-c4ccco4)c3C2c2ccc([N+](=O)[O-])cc2)cc1 (centres undefined) | n | n | 23 | n | n | n | n | n
O=C(CSc1nnc(-c2cccnc2)n1C1CCCCC1)N1CCCC1 | n | n | n | n | n | n | x | x
Cc1ccc(NC(=O)C(NC2CCCC2)c2ccccc2)cc1Cl (centres undefined) | n | n | n | n | n | n | x | x
CCNC(=O)c1cc2c(c(-c3cccc(-c4cccc(C(=O)N(C)C)c4)c3)n1)[C@@H](CCO)N(S(=O)C(C)(C)C)C2 (some centres undefined) | n | n | n | n | n | n | x | x
Cc1ccccc1C(=O)NNC(=S)Nc1cccc(C(F)(F)F)c1 | n | n | 25 | n | 8.7 | n | n | n
CN(Cc1ccccc1)S(=O)(=O)c1cccc(C(=O)OCc2ccc(C(F)(F)F)cc2)c1 | n | n | n | n | n | n | x | x
COCCCNC(=O)C[C@H]1C[C@@]2(C(=O)OC)C(=C[C@H](C(C)C)O[C@@H]2C2CC2)N(CCc2ccc(OC)c(OC)c2)C1=O | n | n | n | n | n | n | x | x
O=C(c1ccc(C#CC2(O)CCCCC2)cc1)N1CCN(C(c2ccccc2)c2ccccc2)CC1 | n | n | 25 | n | n | n | n | n
O=C(c1cccs1)N1CCC(C(=O)N2CCN(Cc3ccc4c(c3)OCO4)CC2)CC1 | n | n | n | n | n | n | x | x
CCc1nc2ccc(C(=O)Nc3ccc(OC)c(OC)c3)cn2c1N(CC)CCOC | n | n | n | n | n | n | x | x
CN(CCCC1CCCC1)C(=O)c1cc(COc2ccc(F)cc2F)on1 | n | n | 22 | n | n | n | n | n
O=C(COC(=O)CCc1c[nH]c2ccccc12)NCCc1ccccc1 | n | n | n | n | n | n | x | x
COC(=O)[C@]12C[C@H](CC(=O)N3CCC(c4ccccc4)CC3)C(=O)N(Cc3ccccc3)C1=C[C@H](COCc1ccccc1)O[C@@H]2C | n | n | 24 | n | n | n | n | n
COC(=O)C[C@H]1CC[C@@H]2[C@@H](COc3ccc(NC(=O)c4ccno4)cc3C(=O)N2C)O1 | n | n | n | n | n | n | x | x
COc1ccc(S(=O)(=O)NCC(=O)N(Cc2ccco2)C(C(=O)NC(C)(C)C)C(C)C)cc1 (centres undefined) | n | n | 20 | n | n | n | n | n

Compound activity: PubChem BioAssay, The Scripps Research Institute Molecular Screening Center
